# Screens from PubChem BioAssay.
# Only a selection was taken, and hits are over-represented in it overall.
# PTEN del growth = growth suppressors of cells with PTEN tumor suppressor deletion; viability, % at 10 µM; actives 1.2% (n = 140,000); HCT116 PTEN-null viability, CellTiter-Glo, 60 h; active compounds read low;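 active = viability at or below a set limit, 4 SD under the median of all tested compounds, cut at about 3.7% in these data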;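 note: PTEN knockout HCT116 line with beta catenin targeted HCT116 as companion control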
# HUVEC inhibit = inhibitors of human endothelial cell proliferation | HUVEC proliferation, CellTiter-Glo luminescence, 72 h; active compounds read low | AID 648 | viability, % at 10 µM (by protocol) | actives 1.1% (n = 86,000);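 active = viability at or below 30%; inactive = viability above 30%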;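 note: 100% = median luminescence of DMSO-only cell control wells on each plate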
# HCT116 bCat-KO = beta-catenin-lacking colon tumor cell growth suppression; actives 1.5% (n = 140,000); viability, % at 10 µM; HCT116 beta-catenin knockout viability, CellTiter-Glo, 60 h; active compounds read low; AID 818;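 active = viability at or under a set limit, the compound median less 4 SD, cut at about 6% in these data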;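 note: 0% = Hyamine 1622 control at 20 µM and 100% = untreated cell control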
# H69AR growth 86K = blocks growth of human H69AR lung tumor cells | H69AR lung tumor viability, ATP luminescence, 72 h; active compounds read low | viability, % at 10 µM | actives 6% (n = 85,000);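 active = viability at or below 40%; inactive = viability above 40%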;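 note: multidrug resistant small cell line overexpressing MRP-1 efflux transporter; 100% = mean luminescence of untreated control wells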
# Fibroblast inh = blocks proliferation of human lung fibroblasts; actives 1.1% (n = 85,000); AID 719; LL 47 human lung fibroblast viability, ATP luminescence; active compounds read low; viability, % at 10 µM;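 active = viability at or below 50% in the single dose screen; inactive = viability above 50%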;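 note: compound exposure lasted 72 h before the ATP readout; 100% = median luminescence of untreated cell-only wells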
#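 Test system: LL 47 human lung fibroblasts / Quantity: 1,150 cells in each well / Medium: IMEM growth medium with 15% fetal bovine serum / Incubation: 72 h compound exposure at 37 °C after overnight plating / Detection: CellTiter-Glo luminescence measuring cellular ATP / Read-out: % viability versus median cells-only luminescence / Benchmarks: cell-only wells, no compound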
# Active calls of the source: *; nt = no result given.
SMILES,PTEN del growth,HUVEC inhibit,HCT116 bCat-KO,H69AR growth 86K,Fibroblast inh
O=C1N(Nc2ccccc2)C(c2ccc(Br)cc2)C12CCCC2 (stereo not drawn),81,103,90,91,94
CCCOc1ccc([C@@H]2C3CN(C(=O)OCC)CC=C3C(C#N)=C(N)C2(C#N)C#N)cc1OC (stereo partly drawn),80,69,83,41,85
Cc1[nH]n2c(=O)cc(-c3ccc([N+](=O)[O-])cc3)nc2c1-c1ccccc1,nt,8.6*,nt,15*,53
Cn1c(=O)c2c(nc(CN3CCN(c4ccccc4)CC3)n2Cc2ccccc2Cl)n(C)c1=O,52,75,71,24*,84
Cc1c(NC(=O)c2nn3c(C(F)(F)F)cc(-c4ccccc4)nc3c2Cl)c(=O)n(-c2ccccc2)n1C,75,nt,75,nt,nt
COc1ccc(CCn2c(N3CCOCC3)nc3c2c(=O)[nH]c(=O)n3C)cc1,91,89,96,25*,92
COc1ccc(-c2nnn(CC(=O)NC3CCCc4ccccc43)n2)cc1OC (stereo not drawn),nt,100,nt,25*,66
O=C(Nc1nnc(-c2ccc3c(c2)CCCC3)o1)c1ccccc1Cl,28,23*,27,23*,72
O=C(OCC(=O)N1CCN(c2ccccc2)CC1)C1=COCCO1,101,91,95,34*,93
O=C(N/N=C/c1ccccc1O)C1(O)c2ccccc2-c2ccccc21,10,nt,13,nt,nt
C=CCSc1nc2sc(C)c(C)c2c(=O)n1N,93,nt,100,nt,nt
O=S(=O)(NC1CC1)c1ccc(S(=O)(=O)N2CCCC3(CCCCC3)C2)cc1,84,60,94,32*,59
COc1ccc(NS(=O)(=O)c2cccc(N/C(=N\S(=O)(=O)c3ccccc3)c3ccc(F)cc3)c2)cc1,51,nt,50,nt,nt
Cc1nn(-c2ccccn2)c2nc(-c3cccs3)cc(C(=O)NCc3ccco3)c12,66,71,64,16*,101
COc1cc(/C=C2/CCC/C(=C\c3cc(O)c(OC)c(Cl)c3)C2=O)cc(Cl)c1O,1.9*,nt,2.0*,nt,nt
O=S(=O)(Cc1ccccc1)N1CCN(Cc2ccc3c(c2)OCO3)CC1,95,109,89,93,101
COc1ccc(/C=C/C(=O)Nc2ccc(OC)nc2)cc1,77,nt,70,nt,nt
CC1=NOC(=O)/C1=C\c1ccc(-c2cc(Cl)ccc2Cl)o1,2.5*,8.2*,3.0*,2.0*,6.3*
COc1ccc2cc(C(=O)NCc3ccco3)c(=Nc3ccc(C(=O)O)cc3)oc2c1,81,79,78,21*,93
O=C(N/C(=C/c1ccco1)C(=O)N1CCCCC1)c1cccs1,89,nt,92,nt,nt
COc1cc2c(cc1OC)C(=O)CC(C)S2 (stereo not drawn),89,nt,94,nt,nt
COc1ccc(-c2cc(C(=O)Nc3ccc(Cl)cc3Cl)c3ccccc3n2)cc1OC,6,nt,5.4*,nt,nt
Cc1nc2ccccc2c(=O)n1/N=C/c1cn(-c2ccccc2)nc1-c1cccs1,75,69,75,35*,100
CCOC(=O)C1CCCN(C(=O)C2CCN(Cc3nc(-c4ccc(Cl)cc4)oc3C)CC2)C1 (stereo not drawn),nt,87,nt,74,103
CN(c1cccc(NC(=O)CN(c2cccc(Cl)c2)S(=O)(=O)c2ccc(Cl)cc2)c1)S(C)(=O)=O,68,nt,89,nt,nt
SMILES,PTEN del growth,HUVEC inhibit,HCT116 bCat-KO,H69AR growth 86K,Fibroblast inh
c1cc2c(cc1C1=Nn3c(nnc3C3CCCCC3)SC1)OCO2,38,75,48,29*,84
CN(C)CCOc1ncnc2c1oc1ccccc12,105,94,106,87,101
O=C(C1=NNCC1c1ccc(Cl)cc1)C1CO1 (stereo not drawn),2.1*,nt,2.2*,nt,nt
Cc1cc(C)cc(-n2c(SCC(=O)Nc3cccc(S(=O)(=O)NC4=NCCCCC4)c3)nc3ccccc3c2=O)c1,89,nt,84,nt,nt
N#Cc1ccsc1NC(=O)CSc1ncn[nH]1,116,98,115,93,99
CCCCOc1cccc(C(=O)Nc2ccc(N3CCN(CC)CC3)cc2)c1,33,72,24,43,79
CC1=CC(C)(C)Nc2ccc(OC(=O)C(C)N3C(=O)c4ccccc4C3=O)cc21 (stereo not drawn),1.3*,nt,2.0*,nt,nt
Cc1ccccc1N=Nc1ccc(O)c2ncccc12,11,nt,16,nt,nt
S=c1[nH]nc(COc2ccccc2)n1/N=C/C(Cl)=C/c1ccccc1,15,nt,12,nt,nt
